Experimental data pooled from the literature.
Target: Ephrin type-A receptor 8 (EPHA8, Homo sapiens, UniProt P29322)
One construct used (P29322 28-1005): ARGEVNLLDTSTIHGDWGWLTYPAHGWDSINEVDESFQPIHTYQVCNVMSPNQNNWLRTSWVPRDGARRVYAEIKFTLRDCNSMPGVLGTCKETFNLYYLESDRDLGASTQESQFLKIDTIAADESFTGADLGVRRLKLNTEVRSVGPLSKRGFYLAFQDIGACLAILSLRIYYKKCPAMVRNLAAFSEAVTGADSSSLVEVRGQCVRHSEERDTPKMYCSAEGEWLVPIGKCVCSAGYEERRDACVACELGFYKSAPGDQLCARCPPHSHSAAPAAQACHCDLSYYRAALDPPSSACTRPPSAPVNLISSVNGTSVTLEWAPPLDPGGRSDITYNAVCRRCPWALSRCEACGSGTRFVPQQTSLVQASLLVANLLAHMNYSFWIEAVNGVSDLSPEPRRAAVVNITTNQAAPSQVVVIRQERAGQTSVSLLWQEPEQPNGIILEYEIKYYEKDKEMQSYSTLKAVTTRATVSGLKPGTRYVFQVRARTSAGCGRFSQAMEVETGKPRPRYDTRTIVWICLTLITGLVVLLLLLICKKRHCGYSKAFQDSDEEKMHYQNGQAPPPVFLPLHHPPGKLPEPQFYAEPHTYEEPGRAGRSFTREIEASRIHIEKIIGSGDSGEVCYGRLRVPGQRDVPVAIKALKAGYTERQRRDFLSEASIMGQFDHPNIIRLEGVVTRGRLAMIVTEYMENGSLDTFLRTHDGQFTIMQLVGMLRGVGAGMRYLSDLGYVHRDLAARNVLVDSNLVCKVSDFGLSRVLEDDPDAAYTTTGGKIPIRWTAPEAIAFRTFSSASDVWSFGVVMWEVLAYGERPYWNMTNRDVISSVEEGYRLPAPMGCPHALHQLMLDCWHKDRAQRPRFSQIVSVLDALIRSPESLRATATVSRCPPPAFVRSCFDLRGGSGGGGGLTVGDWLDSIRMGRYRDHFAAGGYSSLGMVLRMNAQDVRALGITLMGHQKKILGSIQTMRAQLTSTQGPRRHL

Compound | read-out | method | tested at | remaining binding [%]
C[C@H](c1ccnc(Nc2nc3ccc(-c4cc(N(C)C)ncn4)cc3[nH]2)c1)N1CCN(C(=O)CC(F)(F)F)CC1 | cell-free assay | competition with immobilised ligand | 0.1 µM | 100
CC1CCCN1c1nccc(-c2cnn3ncccc23)n1 (centres unmarked) | binding |  | 1 µM | 100
Cc1nc(C2CCN(C(=O)c3ccc(OC(F)(F)F)cc3N)CC2)c2ncc(N3CCN(C)CC3)cc2n1 | cell-free assay | competition with immobilised ligand | 1 µM | 98
CN(C)c1nccc(-c2cnc3ncccn23)n1 | binding |  | 1 µM | 79
Nc1c(C(=O)NCc2ccc(C(=O)NCCCC3CCCCC3)cc2)cnn1-c1ccccc1 | cell-free assay | competition with immobilised ligand | 0.1 µM | 100
Nc1ncc2c(n1)-c1c([nH]c3ccc(C#CC4CC4)cc13)CCCC2 | binding | competition with immobilised ligand | 1 µM | 89
O=C(NCCCN1CCOCC1)c1ccc(Nc2ncc(Cl)c(-c3ccc(Cl)s3)n2)cc1 | binding | competition with immobilised ligand | 1 µM | 95
CCN1CCN(Cc2ccc(C(=O)Nc3ccc(C)c(Oc4ccc5c(c4)CC(=O)N5)c3)cc2C(F)(F)F)CC1 | binding | competition with immobilised ligand | 1 µM | 82
O=C(NCCCN1CCOCC1)c1ccc(Nc2nccc(-c3cc4ccccc4s3)n2)cc1 | binding | competition with immobilised ligand | 1 µM | 96
CCOC(=O)c1cc2cc(-c3cc(C(=O)NCc4ccc(C(=O)O)cc4)nn3C)ccc2[nH]1 | cell-free assay | competition with immobilised ligand | 0.1 µM | 100
c1cncc(-c2cccc(Nc3nccc(NC4CCCCC4)n3)c2)c1 | binding | competition with immobilised ligand | 10 µM | 100
CN(C)c1ncc(F)c(-c2cnn3ncccc23)n1 | binding |  | 1 µM | 100
O=C(NCC1CCOCC1)c1n[nH]cc1NC(=O)c1c(F)cccc1F | binding | competition with immobilised ligand | 1 µM | 100
COc1cnc(Nc2cccc(S(N)(=O)=O)c2)nc1N1CCN(c2ccccc2)C(=O)C1 | binding | competition with immobilised ligand | 1 µM | 100
Cc1cnc(Nc2ccc(C(=O)N3CCC(N4CCCC4)CC3)cc2)nc1-c1cc2ccccc2s1 | binding | competition with immobilised ligand | 1 µM | 100
C=CC(=O)N1CCC(C(=O)NCC(=O)N2CCN(c3nc(-c4cnc(N)nc4C(F)F)nc(N4CCOCC4)n3)CC2)CC1 | binding | competition with immobilised ligand | 1 µM | 100
CCOCCn1cc(C(=O)Nc2ccc(-n3nc(-c4cccnc4)cc3C(F)(F)F)cn2)ccc1=O | cell-free assay | competition with immobilised ligand | 1 µM | 84
F[C@@H]1CCN(c2nccc(-c3cnn4ncccc34)n2)C1 | binding |  | 1 µM | 92
CC(=O)C1=C(C)N(c2cccc(C(F)(F)F)c2)C(=O)N[C@@H]1c1ccc(C#N)nc1 | cell-free assay | competition with immobilised ligand | 1 µM | 100
CN(CCCC(F)(F)F)c1nccc(-c2cnn3ncccc23)n1 | binding |  | 1 µM | 93
